Measurements taken from ChEMBL document CHEMBL1137764, “Design, synthesis, antibacterial activity and physicochemical parameters of novel N-4-piperazinyl derivatives of norfloxacin” (Bioorg Med Chem, 2009).
Converted amounts (≈) assume the structure as drawn.

Legend:
Pseudomonas aeruginosa [1] = assay: Antimicrobial activity against Pseudomonas aeruginosa at 4 ug/ml after 24 hrs by agar diffusion technique; type: functional; details: read-out: DIZ
Outline: (§1)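 Strains came from a university microbiology department. Inocula were 10⁶ CFU/mL. Mueller-Hinton agar was seeded with culture, poured 3–4 mm thick, and 10 mm cups were bored. Compounds were dissolved in DMF (10 mg/mL stock), diluted, and the solution was placed in the cups. Plates were incubated at 37 °C overnight. Inhibition zone diameter (mm) was read at 24 h.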

Pseudomonas aeruginosa [2] = assay: Antimicrobial activity against Pseudomonas aeruginosa at 16 ug/ml after 24 hrs by agar diffusion technique; type: functional; details: read-out: DIZ; outline: as §1
Pseudomonas aeruginosa [3] = assay: Antimicrobial activity against Pseudomonas aeruginosa at 64 ug/ml after 24 hrs by agar diffusion technique; type: functional; details: read-out: DIZ; outline: as §1
Pseudomonas aeruginosa [4] = assay: Antimicrobial activity against Pseudomonas aeruginosa at 128 ug/ml after 24 hrs by agar diffusion technique; type: functional; details: read-out: DIZ; outline: as §1
Pseudomonas aeruginosa [5] = assay: Antimicrobial activity against Pseudomonas aeruginosa at 512 ug/ml after 24 hrs by agar diffusion technique; type: functional; details: read-out: DIZ; outline: as §1
Escherichia coli [6] = assay: Antimicrobial activity against Escherichia coli at 4 ug/ml after 24 hrs by agar diffusion technique; type: functional; details: read-out: DIZ; outline: as §1
Escherichia coli [7] = assay: Antimicrobial activity against Escherichia coli at 16 ug/ml after 24 hrs by agar diffusion technique; type: functional; details: read-out: DIZ; outline: as §1
Escherichia coli [8] = assay: Antimicrobial activity against Escherichia coli at 64 ug/ml after 24 hrs by agar diffusion technique; type: functional; details: read-out: DIZ; outline: as §1
Escherichia coli [9] = assay: Antimicrobial activity against Escherichia coli at 128 ug/ml after 24 hrs by agar diffusion technique; type: functional; details: read-out: DIZ; outline: as §1
Escherichia coli [10] = assay: Antimicrobial activity against Escherichia coli at 512 ug/ml after 24 hrs by agar diffusion technique; type: functional; details: read-out: DIZ; outline: as §1
Klebsiella pneumoniae [11] = assay: Antimicrobial activity against Klebsiella pneumoniae at 4 ug/ml after 24 hrs by agar diffusion technique; type: functional; details: read-out: DIZ; outline: as §1
Klebsiella pneumoniae [12] = assay: Antimicrobial activity against Klebsiella pneumoniae at 16 ug/ml after 24 hrs by agar diffusion technique; type: functional; details: read-out: DIZ; outline: as §1
Klebsiella pneumoniae [13] = assay: Antimicrobial activity against Klebsiella pneumoniae at 64 ug/ml after 24 hrs by agar diffusion technique; type: functional; details: read-out: DIZ; outline: as §1
Klebsiella pneumoniae [14] = assay: Antimicrobial activity against Klebsiella pneumoniae at 128 ug/ml after 24 hrs by agar diffusion technique; type: functional; details: read-out: DIZ; outline: as §1
Klebsiella pneumoniae [15] = assay: Antimicrobial activity against Klebsiella pneumoniae at 512 ug/ml after 24 hrs by agar diffusion technique; type: functional; details: read-out: DIZ; outline: as §1
Staphylococcus aureus [16] = assay: Antimicrobial activity against Staphylococcus aureus at 4 ug/ml after 24 hrs by agar diffusion technique; type: functional; details: read-out: DIZ; outline: as §1
Staphylococcus aureus [17] = assay: Antimicrobial activity against Staphylococcus aureus at 16 ug/ml after 24 hrs by agar diffusion technique; type: functional; details: read-out: DIZ; outline: as §1
Staphylococcus aureus [18] = assay: Antimicrobial activity against Staphylococcus aureus at 64 ug/ml after 24 hrs by agar diffusion technique; type: functional; details: read-out: DIZ; outline: as §1
Staphylococcus aureus [19] = assay: Antimicrobial activity against Staphylococcus aureus at 128 ug/ml after 24 hrs by agar diffusion technique; type: functional; details: read-out: DIZ; outline: as §1
Staphylococcus aureus [20] = assay: Antimicrobial activity against Staphylococcus aureus at 512 ug/ml after 24 hrs by agar diffusion technique; type: functional; details: read-out: DIZ; outline: as §1
Pseudomonas aeruginosa [21] = assay: Antimicrobial activity against Pseudomonas aeruginosa after 24 hrs by agar diffusion technique; type: functional; details: for MIC: Pseudomonas aeruginosa, 24 h
Outline: (§2)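 Agar cup diffusion on Mueller-Hinton agar seeded from 10⁶ CFU/mL suspensions, with 10 mm cups in a 3–4 mm layer. Compounds were in DMF (10 mg/mL stock) at several concentrations. Plates were incubated at 37 °C and zones measured after 24 h. MIC was taken as the intercept of the plot of log concentration against inhibition zone diameter.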

Escherichia coli [22] = assay: Antimicrobial activity against Escherichia coli after 24 hrs by agar diffusion technique; type: functional; details: for MIC: Escherichia coli, 24 h; outline: as §2
Klebsiella pneumoniae [23] = assay: Antimicrobial activity against Klebsiella pneumoniae after 24 hrs by agar diffusion technique; type: functional; details: for MIC: Klebsiella pneumoniae, 24 h; outline: as §2
Staphylococcus aureus [24] = assay: Antimicrobial activity against Staphylococcus aureus after 24 hrs by agar diffusion technique; type: functional; details: for MIC: Staphylococcus aureus, 24 h; outline: as §2
[25] = Octanol-phosphate buffer partition coefficient, log D at pH 7.4 by spectrophotometry; type: physicochemical
Outline: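 Shake-flask method. A 0.2 mg/mL stock was diluted into pH 7.4 phosphate buffer and mixed with an equal volume of n-octanol, phases mutually presaturated and protected from light. Samples were vortexed 3 min, then shaken 5 h at 25 °C. Both phases were assayed by UV at 270–280 nm. D is the molar concentration ratio, octanol to aqueous.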

| SMILES | zone of inhibition at 4 µg/mL (Pseudomonas aeruginosa [1]) [mm] | zone of inhibition at 16 µg/mL (Pseudomonas aeruginosa [2]) [mm] | zone of inhibition at 64 µg/mL (Pseudomonas aeruginosa [3]) [mm] | zone of inhibition at 128 µg/mL (Pseudomonas aeruginosa [4]) [mm] | zone of inhibition at 512 µg/mL (Pseudomonas aeruginosa [5]) [mm] | zone of inhibition at 4 µg/mL (Escherichia coli [6]) [mm] | zone of inhibition at 16 µg/mL (Escherichia coli [7]) [mm] | zone of inhibition at 64 µg/mL (Escherichia coli [8]) [mm] | zone of inhibition at 128 µg/mL (Escherichia coli [9]) [mm] | zone of inhibition at 512 µg/mL (Escherichia coli [10]) [mm] | zone of inhibition at 4 µg/mL (Klebsiella pneumoniae [11]) [mm] | zone of inhibition at 16 µg/mL (Klebsiella pneumoniae [12]) [mm] | zone of inhibition at 64 µg/mL (Klebsiella pneumoniae [13]) [mm] | zone of inhibition at 128 µg/mL (Klebsiella pneumoniae [14]) [mm] | zone of inhibition at 512 µg/mL (Klebsiella pneumoniae [15]) [mm] | zone of inhibition at 4 µg/mL (Staphylococcus aureus [16]) [mm] | zone of inhibition at 16 µg/mL (Staphylococcus aureus [17]) [mm] | zone of inhibition at 64 µg/mL (Staphylococcus aureus [18]) [mm] | zone of inhibition at 128 µg/mL (Staphylococcus aureus [19]) [mm] | zone of inhibition at 512 µg/mL (Staphylococcus aureus [20]) [mm] | other results |
| --- | --- | --- | --- | --- | --- | --- | --- | --- | --- | --- | --- | --- | --- | --- | --- | --- | --- | --- | --- | --- | --- |
| CCn1cc(C(=O)O)c(=O)c2cc(F)c(N3CCN(CN4CCOCC4)CC3)cc21 | 0 | 0 | 3 | 3 | 15 | 0 | 0 | 0 | 0 | 30 | 0 | 0 | 0 | 0 | 20 | 5 | 7 | 7 | 8 | 10 | logMIC (Pseudomonas aeruginosa [21]): 1.2; MIC (Pseudomonas aeruginosa [21]): 16 µg/mL (≈ 38.2 µM); logMIC (Escherichia coli [22]): 2.11; MIC (Escherichia coli [22]): 128 µg/mL (≈ 306 µM); logMIC (Klebsiella pneumoniae [23]): 2.11; MIC (Klebsiella pneumoniae [23]): 128 µg/mL (≈ 306 µM); logMIC (Staphylococcus aureus [24]): 0; MIC (Staphylococcus aureus [24]): < 1 µg/mL; logD [25]: -0.043 |
| CCn1cc(C(=O)O)c(=O)c2cc(F)c(N3CCNCC3)cc21 [NORFLOXACIN] | 0 | 2 | 5 | 15 | 20 | 0 | 0 | 4 | 6 | 19 | 0 | 0 | 5 | 8 | 12 | 0 | 0 | 0 | 3 | 20 | logMIC (Pseudomonas aeruginosa [21]): 0.95; MIC (Pseudomonas aeruginosa [21]): 9 µg/mL (≈ 28.2 µM); logMIC (Escherichia coli [22]): 1.45; MIC (Escherichia coli [22]): 14 µg/mL (≈ 43.8 µM); logMIC (Klebsiella pneumoniae [23]): 0; MIC (Klebsiella pneumoniae [23]): 8 µg/mL (≈ 25.1 µM); logMIC (Staphylococcus aureus [24]): 1.81; MIC (Staphylococcus aureus [24]): 64 µg/mL (≈ 200 µM); logD [25]: -0.41 |
| CCn1cc(C(=O)O)c(=O)c2cc(F)c(N3CC[N+](CCO)(CCO)CC3)cc21.[Br-] | 0 | 0 | 0 | 0 | 0 | 0 | 4 | 7 | 9 | 12 | 0 | 0 | 4 | 5 | 11 | 0 | 0 | 0 | 0 | 14 | logMIC (Pseudomonas aeruginosa [21]): 2.71; MIC (Pseudomonas aeruginosa [21]): > 512 µg/mL; logMIC (Escherichia coli [22]): 0.6; MIC (Escherichia coli [22]): 4 µg/mL; logMIC (Klebsiella pneumoniae [23]): 1; MIC (Klebsiella pneumoniae [23]): 10 µg/mL; logMIC (Staphylococcus aureus [24]): 2.11; MIC (Staphylococcus aureus [24]): 128 µg/mL; logD [25]: 0.158 |
| CCn1cc(C(=O)O)c(=O)c2cc(F)c(N3CCN(C4CCCC4)CC3)cc21 | 0 | 0 | 0 | 0 | 0 | 0 | 0 | 0 | 3 | 8 | 0 | 0 | 2 | 3 | 8 | 0 | 0 | 4 | 7 | 15 | logMIC (Pseudomonas aeruginosa [21]): 2.71; MIC (Pseudomonas aeruginosa [21]): > 512 µg/mL; logMIC (Escherichia coli [22]): 1.81; MIC (Escherichia coli [22]): 64 µg/mL (≈ 165 µM); logMIC (Klebsiella pneumoniae [23]): 1.11; MIC (Klebsiella pneumoniae [23]): 13 µg/mL (≈ 33.6 µM); logMIC (Staphylococcus aureus [24]): 1.04; MIC (Staphylococcus aureus [24]): 11 µg/mL (≈ 28.4 µM) |
